From ChEMBL document CHEMBL3351898, “4-Aminoquinoline-pyrimidine hybrids: synthesis, antimalarial activity, heme binding and docking studies” (Eur J Med Chem, 2015)
Active and inactive are the calls of the source. No cut-off for these calls is given here.

How the values were obtained:
Plasmodium berghei [1] = assay: Antimalarial activity against Plasmodium berghei infected in mouse assessed as reduction in parasitemia at 100 mg/kg/day, po dosed on days 0, 1 and 2 post infection measured on day 5; type: functional; details: 120 h
Summary of the method: (§1)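 P. berghei-infected mice were given the compound orally at 11.1, 33.3 or 100 mg/kg × 3 days. Vehicle and chloroquine groups were included. Parasitemia was read on days 5 and 7, and % suppression was calculated with mean parasitemia in the vehicle control taken as 100%. Mean survival time was also recorded.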

Vero [2] = assay: Cytotoxicity against African green monkey Vero cells up to 20 uM after 72 hrs by neutral red assay; type: cell-based; details: chlorocebus sabaeus, 48 h, in the assay text read “48 hrs” for “72 hrs”
Summary of the method: (§2)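 Vero cells (monkey kidney […]) were seeded at 25,000 cells/well and incubated 24 h, then exposed to a range of compound concentrations for 48 h. Viable cells were counted by Neutral Red assay, and IC50 was obtained from dose-response curves.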

Plasmodium berghei [3] = assay: Antimalarial activity against Plasmodium berghei infected in mouse assessed as mean survival time at 100 mg/kg/day, po dosed on days 0, 1 and 2 post infection; type: functional
Summary of the method: (§3)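 P. berghei-infected mice dosed orally with test agent at 11.1, 33.3 or 100 mg/kg, once daily for 3 days; vehicle and chloroquine controls. Mean survival time recorded; parasitemia on days 5 and 7 expressed as % suppression, taking mean vehicle-control parasitemia as 100%.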

Vero [4] = assay: Cytotoxicity against African green monkey Vero cells after 72 hrs by neutral red assay; type: cell-based, Chlorocebus sabaeus; details: in the assay text read “after 48 hrs” for “after 72 hrs”; summary of the method: as §2
Plasmodium berghei [5] = assay: Antimalarial activity against Plasmodium berghei infected in mouse assessed as reduction in parasitemia at 100 mg/kg/day, po dosed on days 0, 1 and 2 post infection measured on day 7; type: functional; details: 168 h; summary of the method: as §1
[6] = Selectivity index, ratio of IC50 for African green monkey Vero cells to IC50 for chloroquine-sensitive Plasmodium falciparum D6; type: toxicity, cell-based; details: read-out: Ratio IC50
Summary of the method: (§4)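 Vero cells seeded at 25,000 cells/well and grown 24 h, then exposed to a range of compound concentrations for 48 h. Viability measured by Neutral Red uptake; IC50 from dose-response curves. SI calculated as Vero IC50 divided by antiplasmodial IC50 for the named strain.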

Plasmodium falciparum [7] = assay: Antimalarial activity against chloroquine-sensitive Plasmodium falciparum D6 assessed as inhibition of parasite growth after 72 hrs by parasite LDH release assay; type: functional, organism-based; details: D6, 72 h
Summary of the method: (§5)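 Asexual P. falciparum cultures at 2% parasitemia and 2% hematocrit in RPMI 1640 with 10% human serum and amikacin were added to serially diluted compound. Plates were incubated 72 h at 37 °C under 90% N2/5% O2/5% CO2. Growth was read by pLDH: Malstat reagent 30 min at room temperature, then NBT/PES 1 h in the dark. IC50 taken from dose-response curves; chloroquine and pyrimethamine controls.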

[8] = Selectivity index, ratio of IC50 for African green monkey Vero cells to IC50 for chloroquine-resistant Plasmodium falciparum W2; type: toxicity, cell-based; details: read-out: Ratio IC50; summary of the method: as §4
Plasmodium falciparum [9] = assay: Antimalarial activity against chloroquine-resistant Plasmodium falciparum W2 assessed as inhibition of parasite growth after 72 hrs by parasite LDH release assay; type: functional, organism-based; details: W2, 72 h; summary of the method: as §5
[10] = Resistance index, ratio of IC50 for chloroquine-resistant Plasmodium falciparum W2 to IC50 for chloroquine-sensitive Plasmodium falciparum D6; type: functional
Heme [11] = assay: Binding affinity to monomeric heme (unknown origin) assessed as binding constant at pH 5.6
Summary of the method: (§6)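 Hematin in 40% DMSO (monomeric heme, Soret band 402 nm) was titrated with compound in 0.02 M HEPES pH 7.4 or 0.02 M MES pH 5.6. Association constants (log K) were calculated from the titration data, and stoichiometry was taken from a Job's plot of absorbance at 402 nm against compound mole fraction.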

Heme [12] = assay: Binding affinity to heme (unknown origin) assessed as reduction in Fe(3+) intensity at pH 7.4
Heme [13] = assay: Binding affinity to heme (unknown origin) assessed as reduction in Fe(3+) intensity
Heme [14] = assay: Binding affinity to heme (unknown origin) assessed as reduction in Fe(3+) intensity at pH 5.6
Heme [15] = assay: Binding affinity to monomeric heme (unknown origin) assessed as binding constant at pH 7.4; summary of the method: as §6
mu-oxodimeric heme = assay: Binding affinity to mu-oxo-heme (unknown origin) assessed as binding constant at pH 5.8
Summary of the method: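 μ-Oxo-dimeric heme in 20 mM phosphate buffer pH 5.8 was titrated with compound, following the decrease in absorbance at 362 nm. The log K was derived from the titration, and stoichiometry came from a Job's plot.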

Plasmodium falciparum [16] = assay: Antimalarial activity against chloroquine-resistant Plasmodium falciparum W2 assessed as inhibition of parasite growth up to 19 uM after 72 hrs by parasite LDH release assay; type: functional, organism-based; summary of the method: as §5
Plasmodium berghei [17] = assay: Antimalarial activity against Plasmodium berghei infected in mouse assessed as reduction in parasitemia at 33.3 mg/kg/day, po dosed on days 0, 1 and 2 post infection measured on day 5; type: functional; details: 120 h; summary of the method: as §1
Plasmodium berghei [18] = assay: Antimalarial activity against Plasmodium berghei infected in mouse assessed as mean survival time at 11.1 mg/kg/day, po dosed on days 0, 1 and 2 post infection; type: functional; summary of the method: as §3
Plasmodium berghei [19] = assay: Antimalarial activity against Plasmodium berghei infected in mouse assessed as mean survival time at 33.3 mg/kg/day, po dosed on days 0, 1 and 2 post infection; type: functional; summary of the method: as §3
Plasmodium berghei [20] = assay: Antimalarial activity against Plasmodium berghei infected in mouse assessed as reduction in parasitemia at 33.3 mg/kg/day, po dosed on days 0, 1 and 2 post infection measured on day 7; type: functional; details: 168 h; summary of the method: as §1
Plasmodium berghei [21] = assay: Antimalarial activity against Plasmodium berghei infected in mouse assessed as reduction in parasitemia at 11.1 mg/kg/day, po dosed on days 0, 1 and 2 post infection measured on day 5; type: functional; details: 120 h; summary of the method: as §1
[22] = Chlorocebus sabaeus, Vero, 48 h, read-out: IC50

Structure (SMILES)	Activity (Vero [2])	IC50 (Vero [4]; vero)	selectivity ratio [6]	IC50 (Plasmodium falciparum [7])	selectivity ratio [8]	IC50 (Vero [4]; [22])	IC50 (Plasmodium falciparum [9])	Ratio IC50 [10]	also measured
CCN(CC)CCCC(C)Nc1ccnc2cc(Cl)ccc12 (configuration not stated) [CHLOROQUINE]	Non-toxic	Not Active	–	–	–	–	–	–	inhibition in vivo at 100 mg/kg/day (Plasmodium berghei [1]): 100%; MST (Plasmodium berghei [3]): 26.2 days; inhibition in vivo at 100 mg/kg/day (Plasmodium berghei [5]): 100%
COc1cc(Nc2ccnc(NCCCCNc3ccnc4cc(Cl)ccc34)n2)cc(OC)c1	–	–	285	44 nM	104	12500 nM	120 nM	2.72	–
Fc1ccc(Nc2ccnc(NCCCNc3ccnc4cc(Cl)ccc34)n2)cc1	–	–	490	28 nM	146	13700 nM	94 nM	3.35	–
Clc1ccc2c(NCCCNc3nccc(Nc4ccc(Br)cc4)n3)ccnc2c1	–	–	228	49 nM	237	11200 nM	47 nM	0.95	–
COc1cc(Nc2ccnc(NCCCNc3ccnc4cc(Cl)ccc34)n2)cc(OC)c1	–	–	340	38 nM	121	12900 nM	107 nM	2.81	–
COc1ccc(Nc2ccnc(NCCCCNc3ccnc4cc(Cl)ccc34)n2)cc1	–	–	223	50 nM	166	11100 nM	67 nM	1.34	–
Clc1ccc(Nc2ccnc(NCCNc3ccnc4cc(Cl)ccc34)n2)cc1	–	–	335	47 nM	342	15800 nM	46 nM	0.978	log K (Heme [11]): 5.51; Activity (Heme [12]): Active; Activity (Heme [13]): Active; Activity (Heme [14]): Active; log K (Heme [15]): 5.04; log K (mu-oxodimeric heme): 5.12
Cc1ccc(Nc2ccnc(NCCNc3ccnc4cc(Cl)ccc34)n2)cc1	–	–	135	101 nM	95.1	13600 nM	143 nM	1.41	–
Clc1ccc2c(NCCCNc3nccc(Nc4ccccc4)n3)ccnc2c1	–	–	676	19 nM	89.2	12800 nM	144 nM	7.57	–
Fc1ccc(Nc2ccnc(NCCNc3ccnc4cc(Cl)ccc34)n2)cc1	Non-toxic	Not Active	> 3.32	6020 nM	> 2	–	9990 nM	1.65	–
Clc1ccc2c(NCCCCNc3nccc(Nc4ccc(Br)cc4)n3)ccnc2c1	–	–	214	47 nM	159	10000 nM	63 nM	1.34	–
Clc1ccc2c(NCCNc3nccc(Nc4ccccc4)n3)ccnc2c1	Non-toxic	Not Active	> 13.2	1510 nM	> 13.1	–	1530 nM	1.05	–
CCc1nc(N)nc(N)c1-c1ccc(Cl)cc1	–	–	–	–	–	–	–	–	growth inhibition (GI) (Plasmodium falciparum [16]): inactive
COc1ccc(Nc2ccnc(NCCCNc3ccnc4cc(Cl)ccc34)n2)cc1	–	–	333	40 nM	165	13300 nM	81 nM	2.02	–
COc1ccc(Nc2ccnc(NCCNc3ccnc4cc(Cl)ccc34)n2)cc1	Non-toxic	Not Active	> 500	40 nM	> 83	–	241 nM	6.03	–
Clc1ccc2c(NCCNc3nccc(Nc4ccc(Br)cc4)n3)ccnc2c1	Non-toxic	Not Active	> 541	37 nM	> 147	–	136 nM	3.67	–
Clc1ccc2c(NCCCCNc3nccc(Nc4ccccc4)n3)ccnc2c1	–	–	326	44 nM	35.5	14300 nM	403 nM	9.15	–
COc1cc(Nc2ccnc(NCCNc3ccnc4cc(Cl)ccc34)n2)cc(OC)c1	Non-toxic	Not Active	> 606	33 nM	> 345	–	58 nM	1.75	inhibition in vivo at 33.3 mg/kg/day (Plasmodium berghei [17]): 15.1%; inhibition in vivo at 100 mg/kg/day (Plasmodium berghei [1]): 42.1%; MST (Plasmodium berghei [3]): 9 days; MST (Plasmodium berghei [18]): 5 days; MST (Plasmodium berghei [19]): 8.6 days; inhibition in vivo at 100 mg/kg/day (Plasmodium berghei [5]): 10.4%; inhibition in vivo at 33.3 mg/kg/day (Plasmodium berghei [20]): 6.2%; inhibition in vivo at 11.1 mg/kg/day (Plasmodium berghei [21]): 1.77%
Cc1ccc(Nc2ccnc(NCCCNc3ccnc4cc(Cl)ccc34)n2)cc1	–	–	121	153 nM	53.4	18500 nM	346 nM	2.26	–
Clc1ccc(Nc2ccnc(NCCCCNc3ccnc4cc(Cl)ccc34)n2)cc1	–	–	251	44 nM	212	11000 nM	52 nM	1.18	–
Cc1ccc(Nc2ccnc(NCCCCNc3ccnc4cc(Cl)ccc34)n2)cc1	–	–	140	138 nM	37.2	19300 nM	518 nM	3.75	–
Fc1ccc(Nc2ccnc(NCCCCNc3ccnc4cc(Cl)ccc34)n2)cc1	Non-toxic	Not Active	> 6.25	3200 nM	> 3.43	–	5830 nM	1.82	–
Clc1ccc(Nc2ccnc(NCCCNc3ccnc4cc(Cl)ccc34)n2)cc1	–	–	286	47 nM	30.2	13400 nM	445 nM	9.46	–
